# Assay outcomes: PubChem BioAssay, Broad Institute
# Sampled rows, rich in hits. Any-hit rate of the full collection: about 2.6%.
# AF4-AF9 inh: inhibitors of human MLL-AF4/AF9 interaction. AlphaScreen, biotin-AF4 peptide binding to FLAG-AF9. inhibition, % at 10 µM. hit rate 0.47% among 350,000. AID 651704;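 active = every replicate reaching a set inhibition limit, whatever the replicate mean, cut at about 25% in these data; inconclusive = mean inhibition reaches that limit but some replicates miss it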;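 note: 0% = plate neutral control median and 100% = total signal loss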
# Ecoli rRNA inh: inhibitors of bacterial rRNA selective over humanized ribosomes; hit rate 1.6% among 350,000; AID 720706; GFP signal change (wild-type ribosome), % (test concentration not listed); E. coli WT GFP vs humanized-ribosome RFP mutants, fluorescence, 24 h; active compounds read low; DMSO median 0, no signal -100;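 active = significant combined selectivity score with lowered wild-type GFP, culture density cut under 30%, mutant RFP and density less affected; inactive = any of these conditions unmet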
# RAD54 branch: blocks human RAD54 Holliday junction branch migration | FAM/BHQ fluorescence | inhibition, % at 10.4 µM | hit rate 0.14% among 360,000 | AID 602329;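 active = mean normalized replicate activity at least 40 and at least half of replicates scoring 40 or more; inconclusive = only one of the two criteria met; inactive = mean below 40 and under half of replicates reaching 40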;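 note: 0% = median of neutral control wells and 100% = median of positive control wells; inhibitors cause a drop in the FAM fluorescence signal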
# Target sequence (Q92698 whole entry, looked up): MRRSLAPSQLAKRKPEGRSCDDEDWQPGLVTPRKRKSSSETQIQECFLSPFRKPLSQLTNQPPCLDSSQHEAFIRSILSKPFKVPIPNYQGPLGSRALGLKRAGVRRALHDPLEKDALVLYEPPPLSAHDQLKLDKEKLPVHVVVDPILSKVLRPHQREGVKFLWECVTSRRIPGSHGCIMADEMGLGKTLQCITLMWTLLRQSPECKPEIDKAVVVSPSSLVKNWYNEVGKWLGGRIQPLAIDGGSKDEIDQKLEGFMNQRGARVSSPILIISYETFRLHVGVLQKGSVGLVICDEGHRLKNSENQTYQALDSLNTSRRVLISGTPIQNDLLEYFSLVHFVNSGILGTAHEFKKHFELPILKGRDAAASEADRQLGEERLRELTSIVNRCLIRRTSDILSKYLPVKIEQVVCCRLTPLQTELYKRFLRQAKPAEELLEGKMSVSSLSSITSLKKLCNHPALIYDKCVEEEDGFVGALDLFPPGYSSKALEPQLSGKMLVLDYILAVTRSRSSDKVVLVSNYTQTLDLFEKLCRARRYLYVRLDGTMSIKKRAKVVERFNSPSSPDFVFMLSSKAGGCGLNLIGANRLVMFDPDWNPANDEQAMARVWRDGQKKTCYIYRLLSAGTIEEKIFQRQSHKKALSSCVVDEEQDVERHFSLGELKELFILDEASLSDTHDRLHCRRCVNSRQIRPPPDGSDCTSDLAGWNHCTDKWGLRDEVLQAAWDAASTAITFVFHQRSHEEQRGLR
# RAD52 anneal inh: blocks human RAD52 DNA annealing; P43351; recombinant RAD52 DNA annealing, FRET fluorescence; inhibition, % at 18.7 µM; hit rate 0.46% among 360,000; AID 651710;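 active = every replicate showing at least 50% inhibition; inconclusive = mean inhibition at least 50% but not in every replicate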
# INS-1E GSIS act: primary screen for activators of insulin secretion dependent on glucose, INS-1E cells, GLuc reporter luminescence; AID 743287; INS-1E GLuc reporter insulin secretion, 2-3 h; activation, % at 16.6 µM; hit rate 0.61% among 370,000;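 active = lowest replicate activation of at least 40%, so every replicate reaches that level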;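 note: 0% = median of neutral control wells and 100% = median of IBMX positive control wells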
# E-selectin induc: E-selectin induction on HUVECs; AID 686992; P16581; hit rate 0.37% among 260,000; activation, % at 7.58 µM; HUVEC E-selectin immunofluorescence imaging; normalized: neutral wells 0, TNF-alpha wells 100;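 active = mean E-selectin-positive cell signal at least 10% of the positive control, reached in at least 60% of replicates, without over 20% cell loss; inconclusive = no rule given, readout overlaps actives, possibly toxicity-flagged; inactive = the rest, including those meeting only one limit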
#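 Material: HUVEC primary endothelial cells; Amount: 3,000 cells per well; Dosing: single concentration; Medium: EGM-2 growth medium on 0.1% gelatin-coated wells; Read-out basis: percent E-selectin-positive cells; Signal: immunofluorescence imaging; Control set: TNF-alpha, DMSO.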
# Alpha interfer: counter-screen: AlphaScreen signal interference. shares compounds with AF4-AF9 inh. signal luminescence. AC50, µM (series often up to 12 µM), for inactives: at the highest dose activity change, negative = inhibition. hit rate 45% among 530. AID 720494; cut-off not given, nearly all actives have AC50 up to about 14 µM
# RAD52 DNA ctr: counter-screen for RAD52 inhibitors: DNA binding compounds. shares compounds with RAD52 anneal inh. Salmon sperm DNA/acridine orange FP displacement. AC50, µM. hit rate 8% among 1,000. AID 652128;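 active = fitted half-maximal concentration for signal loss at or below twice the highest dose tested, in every separate run, actives reach about 64 µM in these data; inconclusive = runs disagree, or flat partial signal loss, or poor fit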
# Active calls of the source: *; i = inactive; u = inconclusive; x = not tested or not shown; ! = not confirmed by another sample.
SMILES,AF4-AF9 inh,Ecoli rRNA inh,RAD54 branch,RAD52 anneal inh,INS-1E GSIS act,E-selectin induc,Alpha interfer,others
C[C@@H]1CN([C@H](C)CO)C(=O)c2cccc(NC(=O)Nc3ccc4c(c3)OCO4)c2O[C@@H]1CN(C)S(=O)(=O)c1ccc(Cl)cc1,3,-4,5,19,-21,0,x,
COc1ccc(NC(=O)Nc2ccc3c(c2)C(=O)N([C@H](C)CO)C[C@H](C)[C@@H](CN(C)CC2CC2)OCCCC[C@H](C)O3)cc1,17,1,0,-4,3,0,x,
COCCNC(=O)C[C@H]1CC[C@H]2[C@H](COc3ccc(NC(=O)Cc4ccccc4)cc3C(=O)N2C)O1,-2,-3,2,-4,-1,0,x,
CO[C@@H]1CN(C)C(=O)c2ccc(NC(=O)c3cc(C)on3)cc2OC[C@@H](C)N(C(=O)C2CC2)C[C@H]1C,1,-3,1,-15,1,0,x,
CN(C)c1cc2c3ccccc3n(C)c2cc1N,28*,3,0,9,x,0,-23%,
Cc1noc(C)c1NC(=O)Nc1ccc2c(c1)C(=O)N([C@H](C)CO)C[C@@H](C)[C@H](CN(C)Cc1ccc(Oc3ccccc3)cc1)O2,7,1,17,-12,3,2,x,
OCCN1CCN(CCCN2c3ccccc3Sc3ccc(Cl)cc32)CC1,40*,-57,12,102*,x,0,-32%,RAD52 DNA ctr=i
Cc1ccc(Cl)cc1NC(=S)N(C)N,1,16,-8,-23,-9,x,x,
CN(C)c1ccc(C=c2c3cc(O)ccc3n3c2cc(-c2ccccc2)[n+]3C)cc1,78*,20,x,-42,-55,139*,2.5µM*,
O=C(c1ccc(-c2cc(O)c3ncccc3c2)cc1)N1CCNCC1,92*,-13,22,101*,x,0,3.9µM*,RAD52 DNA ctr=i
COc1cc(OC)c2c(-c3ccccc3)cc(=O)oc2c1C(CCN1CCOCC1)c1ccc(N(C)C)cc1 (stereo unspecified),39*,-2,2,-6,1,0,-20%,
COc1cc(OC)cc(-c2sc3ccc(OC)cc3c2C#CC2(N)CCCCC2)c1,10,-52,5,-55,-16,0,x,RAD52 DNA ctr=i
NC(=O)c1snnc1-c1ccccc1,-1,-1,16,-15,x,0,x,
O=C(NCC[C@@H]1CC[C@@H](NC(=O)C2CCCCC2)[C@H](CO)O1)Nc1ccc(Cl)cc1,13,-28,1,6,-11,0,x,
CCN(CC)c1ccc(N=Cc2cc(Br)ccc2O)cc1,46*,-1,x,10,-15,x,-2%,
Cc1[nH]ccc(=O)c1Cc1c(Cl)cccc1Cl,0,-3,2,-6,8,x,x,
C[C@@H]1CN([C@H](C)CO)C(=O)Cc2cc(NC(=O)Nc3ccc4c(c3)OCO4)ccc2O[C@H]1CN(C)Cc1ccc(Oc2ccccc2)cc1,3,1,0,-13,-10,0,x,
COc1ccc2c3c(n(C)c2c1)[C@@H](CO)N(C(=O)CN(C)C)CC31CN(S(C)(=O)=O)C1,3,3,x,12,10,0,x,
C#CCOCCOCCOCCNc1nc(N2CCN(C(=O)[C@H](CCCCN)n3cc(CN)nn3)CC2)nc(N2CCN(C(=O)[C@H](CC(N)=O)n3cc(C(N)[C@H](C)CC)nn3)CC2)n1 (stereo partly specified),u,7,-52,64*,12,0,-13%,RAD52 DNA ctr=i
CCN(CCCNc1cc2c(c(N)c1S(=O)(=O)O)C(=O)c1ccccc1C2=O)c1ccccc1,61*,-18,-3,-52,-12,1,7.6µM*,
O=C(C1CCC(CNc2c(N3CCCCC3)c(=O)c2=O)CC1)N1CCCCC1 (stereo unspecified),-16,3,1,7,13,0,x,
C#CCOCCOCCOCCNc1nc(N2CCN(C(=O)[C@H](CCCCN)n3cc(CN)nn3)CC2)nc(N2CCN(C(=O)[C@H](CCCN=C(N)N)n3cc(C(N)[C@H](C)CC)nn3)CC2)n1 (stereo partly specified),45*,6,-17,77*,10,0,-10%,RAD52 DNA ctr=u
O=C(N/N=C/c1sc(N2CCCCC2)nc1-c1cccs1)C1CC1,23,-18,x,-44,-6,2,-20%,
N#Cc1ccc(NC(=S)/N=C(\N)c2ccccc2)cc1,2,-49,2,3,-33,-1,x,
C[C@@H]1CN([C@@H](C)CO)C(=O)c2cc(NS(=O)(=O)c3ccc(Cl)cc3)ccc2O[C@@H]1CN(C)CC1CCCCC1,1,2,6,23,-9,0,x,
SMILES,AF4-AF9 inh,Ecoli rRNA inh,RAD54 branch,RAD52 anneal inh,INS-1E GSIS act,E-selectin induc,Alpha interfer,others
CN(C)CCCN1c2ccccc2Sc2ccc(Cl)cc21,39*!,-33,26,101*,-29,0,-32%,RAD52 DNA ctr=i
C[C@@H]1CCCCO[C@@H](CN(C)S(=O)(=O)c2ccccc2)[C@@H](C)CN([C@@H](C)CO)C(=O)c2cc(NS(=O)(=O)c3ccc(Cl)cc3)ccc2O1,-1,1,-4,12,0,0,x,
CN(C)CC/C=C1/c2ccc(F)cc2Sc2ccc(Cl)cc21,36*,-47,29,62*,16,-3,-31%,RAD52 DNA ctr=i
CCCNC(=O)N1CC2(CN(C(=O)C3CCCC3)C2)c2c([nH]c3cc(OC)ccc23)[C@@H]1CO,-2,-3,x,12,-2,0,x,
COCCOC(=O)N1C(=O)[C@@]2(c3ccccc31)[C@H](c1ccc(OCCO)cc1)N1[C@H](c3ccccc3)[C@H](c3ccccc3)OC(=O)[C@H]1[C@@H]2C(=O)N1CCN(c2ncccn2)CC1,-1,x,-9,-6,x,x,x,
O=C1c2c(O)ccc(O)c2C(=O)c2c(NCCNCCO)ccc(NCCNCCO)c21,97*,x,122*,102*,0,3,0.35µM*,RAD52 DNA ctr=1.5µM*!
CN1C(=O)c2cc(NC(=O)Nc3ccccc3F)ccc2OC[C@@H]2O[C@@H](CC(=O)NCCc3ccncc3)CC[C@@H]21,0,2,-10,-3,-6,0,x,
CN(C)CC/C=C1\c2ccc(F)cc2Sc2cc(F)c(Cl)cc21,46*,-43,38,71*,28,1,-42%,RAD52 DNA ctr=i
Oc1c(C(Nc2cccc(C(F)(F)F)c2)c2ccncc2)ccc2cccnc12 (stereo unspecified),33*,-50,x,-10,8,-3,4.8µM*,
O=C(CSC1=NNC(c2ccccn2)S1)Nc1cccc(Cl)c1 (stereo unspecified),-3,-3,-5,5,x,0,x,
